One experiment concerns SK-MEL-2. The experiment can be described thus: Cytotoxicity against human SK-MEL-2 cells assessed as growth inhibition after 72 hrs by SRB assay. It counts as functional. The settings on record: Homo sapiens, SK-MEL-2, 72 h; read-out: ED50 (the source's name). Put shortly:
(§1)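 Sulforhodamine B assay run by NCI-validated procedure. Cells grown at 37 °C under humidified 5% CO2 in RPMI-1640 with 25 mM HEPES, […] (w/v) sodium bicarbonate, 10% (v/v) FBS and 100 μg/mL kanamycin. Compounds came from DMSO stocks, with final DMSO ≤ 1% (v/v). Continuous exposure for 72 h. ED50 (μg/mL, 50% cell-number reduction) interpolated from dose-response data. Triplicate tests. Doxorubicin served as positive control.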
Background: In SRB staining, fixed cells bind dye roughly in proportion to their protein.

The next experiment deals with KB. The experiment can be described thus: Cytotoxicity against human KB cells assessed as growth inhibition after 72 hrs by SRB assay. The class given is functional. The conditions noted are these: Homo sapiens, KB, 72 h; read-out: ED50 (the source's name). Put shortly:
as §1

The nature of experiment [1]: Cytotoxicity against human KBVIN cells assessed as growth inhibition after 72 hrs by SRB assay. It counts as functional. The settings on record: Homo sapiens, KBVIN, 72 h; read-out: ED50 (the source's name). Put shortly:
as §1

The test system of a further experiment is A549. Kind of experiment: Cytotoxicity against human A549 cells assessed as growth inhibition after 72 hrs by SRB assay. The settings on record: Homo sapiens, A549, 72 h; read-out: ED50 (the source's name). The class given is functional. Put shortly:
as §1

The subject of a further experiment is 1A9. The experiment can be described thus: Cytotoxicity against human 1A9 cells assessed as growth inhibition after 72 hrs by SRB assay. It counts as functional. The conditions noted are these: Homo sapiens, 1A9, 72 h; read-out: ED50 (the source's name). The method, boiled down:
as §1

In a further experiment the test system is MCF7. Kind of experiment: Cytotoxicity against human MCF7 cells assessed as growth inhibition after 72 hrs by SRB assay. The conditions noted are these: Homo sapiens, MCF7, 72 h; read-out: ED50 (the source's name). It counts as functional. Put shortly:
as §1

Experiment [2] can be described thus: Cytotoxicity against human U87MG cells assessed as growth inhibition after 72 hrs by SRB assay. The class given is functional, U-87MG ATCC. The conditions noted are these: Homo sapiens, U-87 MG, 72 h; read-out: ED50 (the source's name). The method, boiled down:
as §1

The test system of the next experiment is CAKI-1. Kind of experiment: Cytotoxicity against human CAKI-1 cells assessed as growth inhibition after 72 hrs by SRB assay. The class given is functional. The settings on record: Homo sapiens, CAKI-1, 72 h; read-out: ED50 (the source's name). Put shortly:
as §1

A short description of experiment [3]: Cytotoxicity against human […] cells assessed as growth inhibition after 72 hrs by SRB assay. The class given is functional. The conditions noted are these: Homo sapiens, HCT9, 72 h; read-out: ED50 (the source's name). Put shortly:
as §1

The subject of the next experiment is PC-3. The experiment can be described thus: Cytotoxicity against human PC3 cells assessed as growth inhibition after 72 hrs by SRB assay. The settings on record: Homo sapiens, PC-3, 72 h; read-out: ED50 (the source's name). The class given is functional. The method, boiled down:
as §1

Data on 8 molecules can be found in ChEMBL document CHEMBL3120107, “Cytotoxic cardiac glycosides and coumarins from Antiaris toxicaria” (2014).

Converted amounts (≈) assume the structure as drawn.

In the case of `C[C@@H]1O[C@H](O[C@H]2CC[C@@]3(C(=O)O)[C@H](CC[C@@H]4[C@@H]3CC[C@]3(C)[C@@H](C5=CC(=O)OC5)CC[C@]43O)C2)[C@H](O)[C@H](O)[C@H]1O` [ANTIAROSIDE E], the EC50 in the experiment on SK-MEL-2 stood at 0.12 µg/mL (≈ 0.218 µM); in the experiment with KB, 0.49 µg/mL (≈ 0.89 µM); in experiment [1], 0.57 µg/mL (≈ 1.04 µM); in the experiment on A549, 0.07 µg/mL (≈ 0.127 µM); with 1A9, 0.13 µg/mL (≈ 0.236 µM); with MCF7 it was 0.42 µg/mL (≈ 0.763 µM). Also, the EC50 in experiment [2] stood at 0.73 µg/mL (≈ 1.33 µM); in the experiment on CAKI-1, 0.13 µg/mL (≈ 0.236 µM); in [3], 0.35 µg/mL (≈ 0.636 µM); in the experiment with PC-3 it was 0.16 µg/mL (≈ 0.291 µM).

Regarding `C[C@H]1O[C@@H](O[C@H]2CC[C@]3(C=O)[C@H]4CC[C@]5(C)[C@@H](C6=CC(=O)OC6)CC[C@]5(O)[C@@H]4CC[C@]3(O)C2)[C@H](O)[C@H](O)[C@H]1O` [DESGLUCOCHEIROTOXIN], the EC50 in the experiment on SK-MEL-2 was 0.015 µg/mL (≈ 0.0272 µM); in the experiment with KB it was 0.044 µg/mL (≈ 0.0799 µM); in experiment [1], 0.018 µg/mL (≈ 0.0327 µM); with A549 it was 0.0092 µg/mL (≈ 0.0167 µM); with 1A9, 0.012 µg/mL (≈ 0.0218 µM); with MCF7, 0.015 µg/mL (≈ 0.0272 µM). The EC50 turned out to be 0.054 µg/mL (≈ 0.0981 µM) in [2], 0.014 µg/mL (≈ 0.0254 µM) in the experiment on CAKI-1, 0.044 µg/mL (≈ 0.0799 µM) in experiment [3] and 0.018 µg/mL (≈ 0.0327 µM) with PC-3.

On to `C[C@H]1O[C@H](O[C@H]2CC[C@]3(C(=O)O)[C@H]4C[C@@H](O)[C@]5(C)[C@@H](C6=CC(=O)OC6)CC[C@]5(O)[C@@H]4CC[C@]3(O)C2)[C@H](O)[C@H](O)[C@H]1O` [ANTIAROSIDE H], for which the EC50 in the experiment on SK-MEL-2 was 1.3 µg/mL (≈ 2.23 µM); with KB, 5.9 µg/mL (≈ 10.1 µM); in experiment [1], 7.1 µg/mL (≈ 12.2 µM); in the experiment with A549 it was 0.76 µg/mL (≈ 1.3 µM); in the experiment on 1A9 it was 1.4 µg/mL (≈ 2.4 µM); with MCF7, 3.1 µg/mL (≈ 5.32 µM). The EC50 is 7.3 µg/mL (≈ 12.5 µM) in experiment [2], 1.5 µg/mL (≈ 2.57 µM) with CAKI-1, 2.5 µg/mL (≈ 4.29 µM) in experiment [3] and 1.8 µg/mL (≈ 3.09 µM) in the experiment on PC-3.

As for `C[C@H]1O[C@H](O[C@H]2CC[C@]3(C=O)[C@H]4C[C@@H](O)[C@]5(C)[C@@H](C6=CC(=O)OC6)CC[C@]5(O)[C@@H]4CC[C@]3(O)C2)[C@H](O)[C@H](O)[C@H]1O`, the EC50 in the experiment with SK-MEL-2 turned out to be 0.13 µg/mL (≈ 0.229 µM); with KB it was 0.14 µg/mL (≈ 0.247 µM); in experiment [1], 0.15 µg/mL (≈ 0.265 µM); with A549, 0.059 µg/mL (≈ 0.104 µM); with 1A9, 0.058 µg/mL (≈ 0.102 µM); with MCF7, 0.1 µg/mL (≈ 0.176 µM). Further, the EC50 in [2] stood at 0.017 µg/mL (≈ 0.03 µM); in the experiment with CAKI-1, 0.072 µg/mL (≈ 0.127 µM); in [3], 0.15 µg/mL (≈ 0.265 µM); with PC-3, 0.0044 µg/mL (≈ 0.00777 µM).

Take `C[C@@H]1O[C@H](O[C@H]2CC[C@]3(CO)[C@H]4CC[C@]5(C)[C@@H](C6=CC(=O)OC6)CC[C@]5(O)[C@@H]4CC[C@]3(O)C2)[C@H](O)[C@H](O)[C@H]1O` [CONVALLATOXOL]: the EC50 in the experiment on SK-MEL-2 was found to be 0.014 µg/mL (≈ 0.0253 µM); with KB, 0.025 µg/mL (≈ 0.0452 µM); in experiment [1], 0.014 µg/mL (≈ 0.0253 µM); with A549 it was 0.004 µg/mL (≈ 0.00724 µM); with 1A9, 0.0076 µg/mL (≈ 0.0138 µM); with MCF7 it was 0.012 µg/mL (≈ 0.0217 µM). Moreover, the EC50 in experiment [2] is 0.036 µg/mL (≈ 0.0651 µM); in the experiment on CAKI-1, 0.0061 µg/mL (≈ 0.011 µM); in [3], 0.02 µg/mL (≈ 0.0362 µM); in the experiment on PC-3, 0.013 µg/mL (≈ 0.0235 µM).

With `C[C@H]1O[C@H](O[C@H]2CC[C@]3(C=O)[C@H]4CC[C@]5(C)[C@@H](C6=CC(=O)OC6)CC[C@]5(O)[C@@H]4CC[C@]3(O)C2)[C@H](O)[C@H](O[C@@H]2O[C@H](CO)[C@@H](O)[C@H](O)[C@H]2O)[C@@H]1O` [GLUCOSTROPHALLOSIDE], the EC50 was determined as 0.12 µg/mL (≈ 0.168 µM) with SK-MEL-2; 0.12 µg/mL (≈ 0.168 µM) with KB; 0.083 µg/mL (≈ 0.116 µM) in experiment [1]; 0.038 µg/mL (≈ 0.0533 µM) with A549; 0.057 µg/mL (≈ 0.08 µM) with 1A9; 0.096 µg/mL (≈ 0.135 µM) in the experiment with MCF7. Further, the EC50 in experiment [2] amounted to 0.15 µg/mL (≈ 0.21 µM); in the experiment on CAKI-1 it was 0.065 µg/mL (≈ 0.0912 µM); in experiment [3] it was 0.13 µg/mL (≈ 0.182 µM); in the experiment with PC-3 it was 0.084 µg/mL (≈ 0.118 µM).

With `C[C@]12CC[C@H](O)C[C@@]1(O)CC[C@@H]1[C@@H]2CC[C@]2(C)[C@@H]([C@]3(O)COC(=O)C3)CC[C@]12O` [ANTIAROTOXININ A], the EC50 in the experiment on A549 was found to be 4.3 µg/mL (≈ 10.5 µM); in the experiment on MCF7, 15 µg/mL (≈ 36.7 µM).

`C[C@H]1O[C@H](O[C@H]2CC[C@]3(C=O)[C@H]4C[C@@H](O)[C@]5(C)[C@@H](C6=CC(=O)OC6)CC[C@]5(O)[C@@H]4CC[C@]3(O)C2)[C@H](O)[C@H](O)[C@@H]1O` [ANTIALLOSIDE]: the EC50 in the experiment with SK-MEL-2 is 0.12 µg/mL (≈ 0.212 µM); in the experiment on KB, 0.065 µg/mL (≈ 0.115 µM); in experiment [1], 0.075 µg/mL (≈ 0.132 µM); with A549, 0.046 µg/mL (≈ 0.0812 µM); with 1A9 it was 0.062 µg/mL (≈ 0.109 µM); in the experiment on MCF7, 0.12 µg/mL (≈ 0.212 µM). Besides, the EC50 in experiment [2] was 0.15 µg/mL (≈ 0.265 µM); in the experiment with CAKI-1, 0.068 µg/mL (≈ 0.12 µM); in [3] it was 0.11 µg/mL (≈ 0.194 µM); with PC-3, 0.085 µg/mL (≈ 0.15 µM).
